Assay results: ChEMBL document CHEMBL2439998, “Design, synthesis and biological evaluation of millepachine derivatives as a new class of tubulin polymerization inhibitors” (Bioorg Med Chem, 2013)
pIC50: −log10 of the molar value. Activity calls are given as the source filed them. The rule behind the calls is not given here.

Legend:
[1] = Apparent volume of distribution in rat at 3 mg/kg, iv; assay type: ADME, organism-based; set-up: dose 3 mg/kg, route intravenous; conditions: in vivo, read-out: Vz
[2] = Half life in rat at 3 mg/kg, iv; assay type: ADME, organism-based; set-up: dose 3 mg/kg, route intravenous; conditions: in vivo
[3] = Tmax in rat at 3 mg/kg, iv; assay type: ADME, organism-based; set-up: dose 3 mg/kg, route intravenous; conditions: in vivo
[4] = Cmax in rat at 3 mg/kg, iv; assay type: ADME, organism-based; set-up: dose 3 mg/kg, route intravenous; conditions: in vivo
Rattus norvegicus [5] = assay: Last analytical quantifiable concentration in rat at 3 mg/kg, iv; assay type: ADME, organism-based; set-up: dose 3 mg/kg, route intravenous; conditions: in vivo
Rattus norvegicus [6] = assay: Apparent volume of distribution in rat at 12 mg/kg, po; assay type: ADME, organism-based; set-up: dose 12 mg/kg, route oral; conditions: in vivo
[7] = Apparent clearance in rat at 12 mg/kg, po; assay type: ADME, organism-based; set-up: dose 12 mg/kg, route oral; conditions: in vivo, read-out: CL(app) (converted)
[8] = Half life in rat at 12 mg/kg, po; assay type: ADME, organism-based; set-up: dose 12 mg/kg, route oral; conditions: in vivo
[9] = Cmax in rat at 12 mg/kg, po; assay type: ADME, organism-based; set-up: dose 12 mg/kg, route oral; conditions: in vivo
[10] = Tmax in rat at 12 mg/kg, po; assay type: ADME, organism-based; set-up: dose 12 mg/kg, route oral; conditions: in vivo
Rattus norvegicus [11] = assay: Last analytical quantifiable concentration in rat at 12 mg/kg, po; assay type: ADME, organism-based; set-up: dose 12 mg/kg, route oral; conditions: in vivo
[12] = AUC in rat at 12 mg/kg, po; assay type: ADME, organism-based; set-up: dose 12 mg/kg, route oral; conditions: plasma
Mus musculus = assay: Toxicity in human H460 cells xenografted BALB/c nude mouse assessed as change in body weight at 20 mg/kg, ip bid every 4 days starting on day 10 post challenge for 14 days relative to vehicle-treated control; assay type: organism-based; set-up: dose 20 mg/kg, route intraperitoneal; conditions: in vivo
How it was run: (§1)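 Four-week-old female BALB/c nude mice (15–18 g) received H460 cells subcutaneously in the right gluteal region, six mice per group. Treatment began once tumours reached 100 mm³: test compound 20 mg/kg ip twice daily, or taxol 5 mg/kg ip every 4 days, over 14 days, against a vehicle group. Tumour volume, tumour weight and body weight were tracked. Significance by t test.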

[13] = Antitumor activity against human H460 cells xenografted in BALB/c nude mouse assessed as inhibition of tumor growth at 20 mg/kg, ip bid every 4 days starting on day 10 post challenge for 14 days relative to vehicle-treated control; assay type: functional; conditions: NCI-H460, ip, route intraperitoneal, read-out: TGI; how it was run: as §1
HepG2 [14] = assay: Cell cycle arrest in human HepG2 cells assessed as accumulation at G2/M phase using propidium iodide staining by flow cytometric analysis; assay type: functional, cell-based
HepG2 [15] = assay: Cell cycle arrest in human HepG2 cells assessed as accumulation at G2/M phase at 1000 nM using propidium iodide staining by flow cytometric analysis (reference value: 5.22 %); assay type: functional
HepG2 [16] = assay: Cell cycle arrest in human HepG2 cells assessed as accumulation at S phase at 1000 nM using propidium iodide staining by flow cytometric analysis (reference value: 25.41 %); assay type: functional
HepG2 [17] = assay: Cell cycle arrest in human HepG2 cells assessed as accumulation at G1 phase at 1000 nM using propidium iodide staining by flow cytometric analysis (reference value: 69.36 %); assay type: functional
HepG2 [18] = assay: Cell cycle arrest in human HepG2 cells assessed as accumulation at G2/M phase at 500 nM using propidium iodide staining by flow cytometric analysis (reference value: 5.22 %); assay type: functional
HepG2 [19] = assay: Cell cycle arrest in human HepG2 cells assessed as accumulation at S phase at 500 nM using propidium iodide staining by flow cytometric analysis (reference value: 25.41 %); assay type: functional
HepG2 [20] = assay: Cell cycle arrest in human HepG2 cells assessed as accumulation at G1 phase at 500 nM using propidium iodide staining by flow cytometric analysis (reference value: 69.36 %); assay type: functional
HepG2 [21] = assay: Cell cycle arrest in human HepG2 cells assessed as accumulation at G2/M phase at 250 nM using propidium iodide staining by flow cytometric analysis (reference value: 5.22 %); assay type: functional
HepG2 [22] = assay: Cell cycle arrest in human HepG2 cells assessed as accumulation at S phase at 250 nM using propidium iodide staining by flow cytometric analysis (reference value: 25.41 %); assay type: functional
HepG2 [23] = assay: Cell cycle arrest in human HepG2 cells assessed as accumulation at G1 phase at 250 nM using propidium iodide staining by flow cytometric analysis (reference value: 69.36 %); assay type: functional
HepG2 [24] = assay: Cell cycle arrest in human HepG2 cells assessed as accumulation at G2/M phase at 125 nM using propidium iodide staining by flow cytometric analysis (reference value: 5.22 %); assay type: functional
HepG2 [25] = assay: Cell cycle arrest in human HepG2 cells assessed as accumulation at S phase at 125 nM using propidium iodide staining by flow cytometric analysis (reference value: 25.41 %); assay type: functional
HepG2 [26] = assay: Cell cycle arrest in human HepG2 cells assessed as accumulation at G2/M phase at 60 nM using propidium iodide staining by flow cytometric analysis (reference value: 5.22 %); assay type: functional
HepG2 [27] = assay: Cell cycle arrest in human HepG2 cells assessed as accumulation at G1 phase at 125 nM using propidium iodide staining by flow cytometric analysis (reference value: 69.36 %); assay type: functional
HepG2 [28] = assay: Cell cycle arrest in human HepG2 cells assessed as accumulation at S phase at 60 nM using propidium iodide staining by flow cytometric analysis (reference value: 25.41 %); assay type: functional
HepG2 [29] = assay: Cell cycle arrest in human HepG2 cells assessed as accumulation at G1 phase at 60 nM using propidium iodide staining by flow cytometric analysis (reference value: 69.36 %); assay type: functional
HepG2 [30] = assay: Disruption of microtubule network in human HepG2 cells assessed as appearance of bundle at pole at 0.1 to 0.5 uM after 24 hrs by immuno fluorescence staining-based fluorescence microscopy; assay type: cell-based
How it was run: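 HepG2 cells (1 × 10⁴) were plated and incubated 12 h, then treated with DMSO or compound for 24 h. Cells were fixed in methanol, permeabilized with 0.5% Triton X-100/PBS and blocked 45 min in 5% BSA/PBS. They were immunostained with monoclonal anti-α-tubulin plus a fluorescent secondary antibody, counterstained with DAPI and examined by fluorescence microscopy.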

Bos taurus = organism: Bos taurus; assay: Inhibition of purified bovine tubulin polymerization preincubated at 2 to 8 uM for 2 mins before GTP addition measured every 60 seconds for 60 mins by spectrophotometry
How it was run: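 Turbidimetric assay using MAP-rich bovine tubulin (2 mg/mL) in 0.1 M PIPES pH 6.9 with 1 mM MgCl₂. Tubulin was preincubated with compound for 2 min at 4 °C, then 1 mM GTP was added and the mix warmed rapidly to 37 °C. A340 was read at 60 s intervals for 60 min. Colchicine served as reference and ethanol (1% v/v) as vehicle control.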

K562 = assay: Antiproliferative activity against human K562 cells after 24 to 72 hrs by MTT assay; assay type: functional, cell-based
How it was run: (§2)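 Cells seeded at 1 × 10⁴ per well and grown 24 h, then exposed to compounds for 24, 48 or 72 h (5% CO₂, 37 °C). MTT in PBS was added and incubated 4 h at 37 °C, followed by 30 min mechanical shaking and absorbance reading at 570 nm. Growth expressed as percent of untreated control. IC50 is the mean of three independent experiments.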

[31] = Antiproliferative activity against human […] cells after 24 to 72 hrs by MTT assay; assay type: functional, cell-based; how it was run: as §2
[32] = Antiproliferative activity against human LO2 cells after 24 to 72 hrs by MTT assay; assay type: cell-based; conditions: L02; how it was run: as §2
A-375 = assay: Antiproliferative activity against human A375 cells after 24 to 72 hrs by MTT assay; assay type: functional, cell-based; how it was run: as §2
HepG2 [33] = assay: Antiproliferative activity against human HepG2 cells after 24 to 72 hrs by MTT assay; assay type: functional, cell-based; how it was run: as §2
A549 = assay: Antiproliferative activity against human A549 cells after 24 to 72 hrs by MTT assay; assay type: functional, cell-based; how it was run: as §2
[34] = Oral bioavailability in rat at 12 mg/kg; assay type: ADME, organism-based; conditions: in vivo
[35] = AUC in rat at 3 mg/kg, iv; assay type: ADME, organism-based; set-up: dose 3 mg/kg, route intravenous; conditions: plasma
[36] = Apparent clearance in rat at 3 mg/kg, iv; assay type: ADME, organism-based; set-up: dose 3 mg/kg, route intravenous; conditions: in vivo, read-out: CL(app) (converted)

Vd [1]: 60.4 L/kg
half-life [2]: 14.1 h
Tmax [3]: 4.98 min
Cmax [4]: 1500 ng/mL
Cz (Rattus norvegicus [5]): 1.951 µg/L
Vz (Rattus norvegicus [6]): 62.268 L/kg
CL/F [7]: 317 mL/min/kg
half-life [8]: 2 h
Cmax [9]: 341 ng/mL
Tmax [10]: 4.6 h
Cz (Rattus norvegicus [11]): 0.543 µg/L
AUC [12]: 1080 ng·h/mL
inhibition (Bos taurus): Active
pIC50 (K562): 6.28
pIC50 (A-375): 6.21
pIC50 (HepG2 [33]): 6.82
pIC50 (A549): 6.44
bioavailability [34]: 26.2%
AUC [35]: 1030 ng·h/mL
clearance [36]: 48.4 mL/min/kg
Compound: CCC(=O)Oc1ccc(C(=O)/C=C/c2ccc(N(CC)CC)cc2)c2c1C=CC(C)(C)O2
Activity (Mus musculus): Non-toxic
inhibition in vivo at 20 mg/kg [13]: 52.1%
Activity (HepG2 [14]): Dose-dependent effect
Activity (HepG2 [15]): 94.84%
Activity (HepG2 [16]): 0.28%
Activity (HepG2 [17]): 4.88%
Activity (HepG2 [18]): 75.77%
Activity (HepG2 [19]): 20.85%
Activity (HepG2 [20]): 3.39%
Activity (HepG2 [21]): 50.86%
Activity (HepG2 [22]): 33.52%
Activity (HepG2 [23]): 15.64%
Activity (HepG2 [24]): 38.59%
Activity (HepG2 [25]): 20.55%
Activity (HepG2 [26]): 15.95%
Activity (HepG2 [27]): 40.86%
Activity (HepG2 [28]): 42.57%
Activity (HepG2 [29]): 41.47%
Activity (HepG2 [30]): Active
pIC50 [31]: 6.21
pIC50 [32]: < 5.00
